PP5 inh = PP5 (human) phosphatase inhibition | inhibition, % at 6.7 µM | purified PP5c, OMFP substrate fluorescence | 320,000 compounds, 0.18% hits | AID 1987 | P53041;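 active means inhibition above the campaign's mean inhibition across all tested compounds plus 3 SD, cut at about 9.5% in these data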;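 further: 0% = DMSO only and 100% = 100 µM cantharidin control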
GSTO1 inh = blocks human GSTO1 in RBBP9 counter-screen; AID 1974; 300,000 compounds, 1.1% hits; inhibition, % at 5.96 µM; P78417; recombinant GSTO1, activity-based probe fluorescence polarization;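 active means inhibition above the campaign mean inhibition plus 3 SD, cut at about 35% in these data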;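 further: 0% = GSTO1-1 with DMSO and 100% = wells lacking GSTO1-1 enzyme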
PP1 counter = PP1-alpha (human) inhibition in PP5 counter-screen; P62136; purified PP1alpha, OMFP fluorescence; inhibition, % at 6.7 µM; 320,000 compounds, 0.9% hits; AID 2235;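 active means inhibition above the mean inhibition of all tested compounds plus 3 SD, computed separately for each screening campaign, cut at about 15% in these data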
Target sequence (P62136 whole entry, looked up): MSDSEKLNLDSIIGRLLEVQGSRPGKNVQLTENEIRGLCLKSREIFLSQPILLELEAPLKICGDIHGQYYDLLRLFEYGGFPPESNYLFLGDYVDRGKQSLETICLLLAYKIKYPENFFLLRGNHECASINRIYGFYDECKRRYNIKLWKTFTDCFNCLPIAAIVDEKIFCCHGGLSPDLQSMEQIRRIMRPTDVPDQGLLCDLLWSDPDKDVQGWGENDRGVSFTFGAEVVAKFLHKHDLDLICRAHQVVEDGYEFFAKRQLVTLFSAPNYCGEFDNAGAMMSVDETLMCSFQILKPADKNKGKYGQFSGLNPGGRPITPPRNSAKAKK
Apaf1 inhib = human Apaf-1 inhibition | inhibition, % at 20 µM | reconstituted apoptosome caspase-3 activity, DEVD-Rh110 fluorescence | O14727 | 330,000 compounds, 0.71% hits; active means inhibition of at least 40% at 20 µM;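 further: plate controls were DMSO wells for no effect and DEVD-CHO caspase inhibitor wells for full effect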
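Material: reconstituted apoptosome with Apaf-1, cytochrome c, caspase-9, procaspase-3, dATP; medium: pH 7.5 Hepes buffer with CHAPS, BSA, DTT; also added: cytochrome c and DEVD-Rh110 substrate; timing: 30 min plus 50 min, RT; signal: Rh110 fluorescence intensity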
TDP2 inh = TDP2 (human) inhibition, absorbance primary screen | O95551 | recombinant TDP2, T5PNP hydrolysis, p-nitrophenol absorbance 415 nm | inhibition, % at 12.8 µM | 370,000 compounds, 0.34% hits | AID 720702;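 active means inhibition above the mean of all tested compounds plus 3 SD, set per campaign, cut at about 25% in these data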;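 further: 0% = DMSO with enzyme and 100% = buffer with substrate but no TDP2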
Target sequence (O95551 whole entry, looked up): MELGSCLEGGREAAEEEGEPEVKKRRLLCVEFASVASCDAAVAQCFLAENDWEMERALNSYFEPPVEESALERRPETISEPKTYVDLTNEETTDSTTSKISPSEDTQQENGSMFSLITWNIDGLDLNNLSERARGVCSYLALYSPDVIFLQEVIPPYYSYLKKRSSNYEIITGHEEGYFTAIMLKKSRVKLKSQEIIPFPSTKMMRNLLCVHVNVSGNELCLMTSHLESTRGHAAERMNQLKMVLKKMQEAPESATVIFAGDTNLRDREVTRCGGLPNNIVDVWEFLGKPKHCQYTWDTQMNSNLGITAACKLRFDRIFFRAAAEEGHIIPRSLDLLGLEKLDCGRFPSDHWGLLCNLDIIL
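Material: recombinant human TDP2; quantity: TDP2 enzyme at 120 nM final; medium: Tris-HCl pH 7.5 with MgCl2; compound: single concentration, 12.8 µM nominal, with 1% DMSO; incubation: 2 h enzyme incubation at 37 °C; signal: epi absorbance; measure: percent inhibition; benchmarks: high control without enzyme, low control DMSO plus TDP2; repeats: singlicate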
Active calls of the source: *; x = not tested or not shown. Most compounds without a hit are left out; they make up all but 2.1% or so of the library.

SMILES	PP5 inh	GSTO1 inh	PP1 counter	Apaf1 inhib	TDP2 inh
O=C(COC(=O)c1cccnc1)c1ccc(Cl)cc1	0.1	20.7	1.6	-23.5	6.7
O=C1Cc2ccccc2N1c1ccccc1	1.3	1.7	0.4	10.5	-0.4
CC(C)c1nnc(NC(=O)COc2ccc3c(c2)OCO3)s1	0.8	8.3	-1.2	4.0	-4.1
COc1cccc(N=Nc2c(N)[nH]n3c(=O)c4c(nc23)CCCC4)c1	1.9	8.1	16.6*	11.8	2.6
CCCC1CCC2(CC1)CCC2OC(=S)NCCc1ccc(Cl)cc1 (centres undefined)	x	x	x	x	5.2
COc1ccc(OCc2n(CC(=O)OC3CC(C)CCC3C(C)C)c3ccccc3[n+]2C)cc1 (centres undefined)	2.0	4.3	16.2*	19.1	-9.1
CCCc1cc(C(=O)Nc2cccc(C(C)=O)c2)no1	-1.0	35.6*	-3.5	16.1	-3.5
C=CCN1C(=O)[C@H](CC(=O)N2CCC(c3ccccc3)CC2)[C@@]2(C(=O)OCC)CCCC=C12	x	x	x	x	-8.1
O=[N+]([O-])c1cccc(-c2ccc(/C=N/NC(=S)Nc3ccccc3)o2)c1	4.8	-22.7	9.0	2.3	2.9
CCOC(=O)C1CCN(c2cc3c(cc2NC(=O)c2ccccc2Cl)n(C)c(=O)n3C)CC1	2.4	-6.0	0.2	20.7	2.5
COc1ccccc1C(=O)CSc1nnc(-c2ccncc2)n1-c1ccc(Cl)cc1	x	x	x	x	-1.0
COc1ccc(Sc2cccc(Cl)c2)c(C(=O)O)c1	x	x	x	x	1.9
COc1ccc(S(=O)(=O)Nc2cccc3c2O[C@H](CN(C)Cc2ccccc2)[C@@H](C)CN([C@H](C)CO)C3=O)cc1	x	x	x	53.0*	-4.7
Cc1ccc2sc(N(CCCN(C)C)C(=O)c3ccc(S(=O)(=O)N4CCc5ccccc5C4)cc3)nc2c1C	1.1	2.2	15.4*	32.7	6.8
CCC(c1nnnn1-c1ccc2c(c1)OCCO2)N1CCN(c2cccc(C)c2C)CC1 (centres undefined)	x	x	x	x	5.6
COC(=O)[C@]12C[C@H](CC(=O)NCC34CC5CC(CC(C5)C3)C4)C(=O)N(Cc3ccc4c(c3)OCO4)C1=C[C@H](C(C)C)O[C@@H]2C1CC1	x	x	x	x	2.5
CNc1ccc(Br)cc(C(=O)/C=C/c2cccc(OC)c2)c1=O	-0.2	35.5*	3.7	18.3	2.3
CC1CCN(c2ccc(C(=O)O)cc2NS(=O)(=O)c2cccc3cccnc23)CC1	x	x	x	x	3.5
N#Cc1ccc(NC(=O)Nc2cccc(C#N)c2)cc1	x	x	x	x	-23.4
Cc1nc2ccccc2c(=O)n1/N=C/c1ccc2ccccc2c1O	2.7	66.8*	-0.5	3.3	x
CC(=O)[C@@H]1[C@@H]2C(=O)N(Cc3ccccc3)C(=O)[C@@H]2C2c3ccccc3C=CN21 (some centres undefined)	6.1	29.5	4.3	67.4*	10.3
CC(/C=N/Nc1nnc2c(n1)[nH]c1ccccc12)=C\c1ccco1	2.9	2.0	16.4*	0.2	x
O=C(O)c1cc(-c2ccc(/C=N/NC(=S)Nc3ccccc3)o2)ccc1Cl	-0.2	48.2*	-0.4	8.9	-1.9
C#CCOCCOCCOCCNc1nc(N2CCN(C(=O)CCCCCCCCCCNC(=O)[C@H](CO)n3cc(CCCCCN)nn3)CC2)nc(N2CCN(C(=O)CCCCCCCCCCNC(=O)[C@H](CCCN=C(N)N)n3cc(C[C@@H](C)CC)nn3)CC2)n1	5.5	-9.0	57.4*	60.9*	x
O=C1c2cccc(O)c2C(=O)c2c(O)cccc21	-1.4	20.1	2.8	1.3	x
SMILES	PP5 inh	GSTO1 inh	PP1 counter	Apaf1 inhib	TDP2 inh
O=C(Oc1ccccc1O)c1cccc2ccccc12	2.8	58.9*	2.8	17.2	-3.1
CCOC(=O)c1sc2cc([N+](=O)[O-])cc(SCC(=O)OC)c2c1N	3.3	35.8*	-1.5	8.3	4.7
CCc1c(-c2cccc(Br)c2)ncn1CCc1ccccc1OC	x	x	x	x	9.2
Cc1sc2nc(COC(=O)CNC(=O)c3ccccc3Cl)[nH]c(=O)c2c1C	x	x	x	x	-8.1
CN(C)CCCN1c2ccccc2CCc2ccc(Cl)cc21	1.0	1.7	0.8	30.9	3.8
O=C(Nc1ccc(-c2nc3ccccc3[nH]2)cc1)c1ccc2c(c1)OCO2	1.8	2.8	15.4*	-11.9	-21.5
CCOc1ccc(-n2c(SCC(=O)Nc3ccc(Br)cc3)nc3n[nH]c(C)c3c2=N)cc1	2.6	7.9	16.9*	-6.0	3.7
COc1cc(/C=C/c2ccc3cccc(O)c3n2)cc(Br)c1OC	0.7	3.7	15.2*	7.4	-11.6
Cc1cc(=O)n2[nH]c(-c3ccsc3-n3c(C)ccc3C)cc2n1	3.0	30.7	16.1*	4.9	-0.1
O=C(N[C@@H](Cc1ccccc1)C(=O)OCc1ccccc1)c1nc[nH]c1C(=O)NC(c1ccccc1)c1ccccc1	5.2	-14.5	17.1*	20.5	-6.3
COC(=O)[C@H](C(C)C)N1Cc2nnn(CC3CCCCC3)c2-c2ccccc2S1(=O)=O	x	x	x	x	-6.2
CCc1ccccc1N1CSC2=C(C#N)C(c3cc(OC)c(OC)cc3OC)CC(=O)N2C1 (centres undefined)	5.2	33.3	-9.6	43.4*	15.3
CC(=O)OCC1(C)CN(c2ccccc2)N(C(=O)c2ccc(F)cc2)C1=O (centres undefined)	0.1	36.1*	-1.8	-8.9	4.6
Cc1nn(-c2ccccc2)c(C)c1/C=N/NC(=O)CSc1nnc(SCc2ccc(Cl)cc2)s1	3.0	-17.0	16.8*	29.6	-2.6
Cc1c(O)nc(SCC(=O)Nc2ccc3c4c(cccc24)CC3)n(-c2ccccc2)c1=O	-3.4	5.4	-0.1	0.8	9.3
CCCC1CCC2(CC1)CCC2OC(=S)Nc1ccc(Br)cc1 (centres undefined)	x	x	x	x	-0.1
CNC[C@H](CC1CCCCC1)NC[C@H](Cc1ccccc1)NCCC12CC3CC(CC(C3)C1)C2	7.1	-5.0	20.6*	73.6*	-0.9
COc1ccccc1-c1nnc(SC(C(=O)c2c[nH]c3ccccc23)c2ccccc2)n1C (centres undefined)	4.7	-3.7	-0.1	7.0	-10.8
O=C(CSc1nc(O)cc(=O)n1-c1ccccc1)Nc1ccc2c3c(cccc13)CC2	1.8	-10.4	16.1*	16.1	-16.8
Cc1ccc(CN2C(C(=O)NC3CCCC3)CSCCS2(=O)=O)cc1 (centres undefined)	x	x	x	x	1.5
CN(C)CCCNC(=O)C(=O)NCC1OCCN1S(=O)(=O)c1cccs1 (centres undefined)	0.2	-2.7	-3.2	64.2*	0.8
COc1cc2ccccc2cc1C(=O)Nc1sc2c(c1C(N)=O)CCN(C(C)C)C2	7.1	-0.3	6.4	51.2*	6.8
C[C@@H](C(=O)NC1CCN(Cc2ccccc2)CC1)N1C(=O)N2CCc3c([nH]c4ccccc34)[C@@]2(C)C1=O	2.8	-1.6	-3.0	2.0	6.6
O=C(NC1CCCCC1)C(c1ccc(O)c(O)c1)N(C(=O)Cn1nnc2ccccc21)c1cccc(O)c1 (centres undefined)	-1.6	36.3*	3.1	-5.3	-16.6
COC(=O)N1Cc2ccnnc2CC1c1ccccc1-c1ccccc1 (centres undefined)	x	x	x	x	-14.6
